Laboratory results taken from ChEMBL document CHEMBL4706625, “Synthesis of Guaianolide Analogues with a Tunable α-Methylene-γ-lactam Electrophile and Correlating Bioactivity with Thiol Reactivity” (J Med Chem, 2020).
Activity calls are given as the source filed them. The rule behind the calls is not given here.

Legend:
HEK293 [1] = experiment: Inhibition of TNFalpha-induced canonical NF-kappaB signaling (unknown origin) expressed in HEK293 cells assessed as residual NF-kappaB activity at 7.5 uM pre-incubated for 30 mins followed by TNFalpha stimulation for 8 hrs by NF-kappaB-driven SEAP assay; assay type: cell-based; details: Homo sapiens, time 510.0 min
How it was run: (§1)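 HEK293 cells stably carrying an NF-κB-driven SEAP reporter were grown in DMEM with 10% FBS, penicillin/streptomycin and 0.5 mg/mL G418 at 37 °C, 5% CO2. They were seeded at 5,000 cells/well 24 h ahead. Compounds (1–7.5 μM, 0.5% DMSO final) were added for 30 min, then TNF-α at 22.5 ng/mL final for 8 h. Secreted SEAP in the medium was quantified chemiluminescently, relative to the induced control set as 100%.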

A549 [2] = experiment: Inhibition of TNFalpha-induced canonical NF-kappaB signaling (unknown origin) expressed in human A549 cells assessed as residual NF-kappaB activity at 20 uM […] followed by TNFalpha stimulation for 8 hrs by NF-kappaB-driven luciferase reporter gene assay; assay type: cell-based; details: time 500.0 min
A549 [3] = experiment: Inhibition of TNFalpha-induced canonical NF-kappaB signaling (unknown origin) expressed in human A549 cells assessed as residual NF-kappaB activity at 10 uM […] by NF-kappaB-driven luciferase reporter gene assay; assay type: cell-based; details: time 500.0 min
A549 [4] = experiment: Inhibition of TNFalpha-induced canonical NF-kappaB signaling (unknown origin) expressed in human A549 cells at 10 uM […] by NF-kappaB-driven luciferase reporter gene assay; assay type: cell-based; details: time 500.0 min
HEK293 [5] = experiment: Inhibition of TNFalpha-induced canonical NF-kappaB signaling (unknown origin) expressed in HEK293 cells at 7.5 uM pre-incubated for 30 mins followed by TNFalpha stimulation for 8 hrs by NF-kappaB-driven SEAP assay; assay type: cell-based; details: Homo sapiens, time 510.0 min; how it was run: as §1
[6] = Thiol-reactivity using 13C-labeled La antigen containing reactive cysteine C245 at 400 uM at 37 degreeC for 90 mins in absence of DTT by 2D 1H-13C HMQC ALARM NMR spectroscopy; assay type: ADME; details: 1.5 h
How it was run: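 ALARM NMR: compound (400 μM final) was incubated with 13C-methyl-labeled La antigen (50 μM final) at 37 °C for 90 min, without and with 20 mM DTT. Reactivity was scored from 13C-methyl chemical shift changes and attenuation of diagnostic peaks in 1H-13C HMQC spectra without DTT.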

[7] = Thiol-reactivity using La antigen containing reactive cysteine C245 at 0.5 mM incubated for 1 hr by MS analysis based ALARM MSPS analysis; details: 500 µM
A549 [8] = experiment: Inhibition of TNFalpha-induced canonical NF-kappaB signaling (unknown origin) expressed in human A549 cells at 20 uM […] by NF-kappaB-driven luciferase reporter gene assay; assay type: cell-based; details: time 500.0 min
HEK293 [9] = experiment: Inhibition of TNFalpha-induced canonical NF-kappaB signaling (unknown origin) expressed in HEK293 cells assessed as residual NF-kappaB activity at 7.5 uM pre-incubated for 30 mins followed by TNFalpha stimulation for 8 hrs by NF-kappaB-driven SEAP assay; details: Homo sapiens, time 510.0 min
[10] = Toxicity in African green monkey Vero cells assessed as reduction in cell viability incubated for 48 hrs by Alamar blue assay; assay type: cell-based, Chlorocebus sabaeus

With `C=C1C(=O)N(C(C)=O)[C@@H]2C3=CC(=O)CC3=C(C)CC[C@@H]12` (relative stereo) the Activity (HEK293 [1]) was 19%, the Activity (A549 [2]) was 28% and the Activity (A549 [3]) was 59%.
In the case of `C=C1C(=O)N(S(=O)(=O)c2ccc(C)cc2)[C@@H]2C3=C(c4ccccc4)C(=O)CC3=C(C)CC[C@@H]12` (relative stereo), the inhibition (A549 [4]) is reported as 100% and the inhibition (HEK293 [5]) is reported as 100%.
With `C=C1C(=O)N(c2ccc(C(F)(F)F)cc2)[C@@H]2C3=C(c4ccccc4)C(=O)CC3=C(C)CC[C@@H]12` (relative stereo) the Activity (HEK293 [1]) was 44%, the Activity (A549 [2]) was 21% and the Activity (A549 [3]) was 62%. The Activity [6] was “Not Active” and the Activity [7] was “Not Active”.
In the case of `C=C1C(=O)N[C@@H]2C3=C(c4ccccc4)C(=O)CC3=C(C)CC[C@@H]12`, the inhibition (A549 [8]) is reported as “inactive”.
For `C=C1C(=O)N(c2ccc(OC)cc2)[C@@H]2C3=C(c4ccccc4)C(=O)CC3=C(C)CC[C@@H]12` (relative stereo), the inhibition (A549 [8]) was “inactive” and the inhibition (HEK293 [9]) was “inactive”.
For `C=C1C(=O)N(C)[C@@H]2C3=C(c4ccccc4)C(=O)CC3=C(C)CC[C@@H]12` (relative stereo), the inhibition (A549 [8]) was “inactive”.
With `CCN(CC)c1ccc2c(C)c(-c3ccc(N4C(=O)C=CC4=O)cc3)c(=O)oc2c1` the Activity [6] was “Active” and the Activity [7] was “Active”.
For `OC(Cn1cncn1)(Cn1cncn1)c1ccc(F)cc1F` [FLUCONAZOLE], the Activity [6] was “Not Active” and the Activity [7] was “Not Active”.
For `C=C1C(=O)O[C@H]2C3=C(c4ccccc4)C(=O)CC3=C(C)CC[C@H]12`, the Activity [6] was “Active” and the Activity [7] was “Active”.
In the case of `C=C1C(=O)N[C@@H]2C3=CC(=O)CC3=C(C)CC[C@@H]12`, the inhibition (A549 [8]) is reported as “inactive”, the IC50 at 48 h [10] is reported as > 200 µM and the inhibition (HEK293 [9]) is reported as “inactive”.
Compound `C=C1C(=O)O[C@@H]2[C@H]3O[C@]3(C)CC/C=C(\C)CC[C@@H]12` has an Activity (HEK293 [1]) of 20% and an Activity (A549 [3]) of 53%.
With `C=C1C(=O)N(c2ccccc2)[C@@H]2C3=C(c4ccccc4)C(=O)CC3=C(C)CC[C@@H]12` (relative stereo) the inhibition (A549 [8]) was “inactive” and the inhibition (HEK293 [9]) was “inactive”.
